Source: ChEMBL document CHEMBL1150316, “Arylethynyltriazole acyclonucleosides inhibit hepatitis C virus replication” (Bioorg Med Chem Lett, 2008)
≈ marks a conversion by molar mass, not a printed value.

Assays:
Hepatitis C virus [1] = assay: Antiviral activity against Hepatitis C virus infected human Huh-5-2 cells assessed as inhibition of luciferase activity after 4 days by RNA replicon assay; type: functional, organism-based, Hepacivirus hominis; conditions: Huh-5-2, 96 h
Summary of the method: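 Huh-5-2 subgenomic HCV replicon cells seeded 5000/well in complete DMEM with 250 µg/mL G418, 24 h at 37 °C (5% CO2). Threefold serial compound dilutions then added in DMEM without G418, 4 days at 37 °C. Replication read as luciferase activity (Steady-Glo). EC50 = concentration giving 50% inhibition of luciferase signal.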

[2] = Cytotoxicity against human Huh-5-2 cells; type: cell-based
Summary of the method: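 Exponentially growing Huh-5-2 cells treated with compound. CC50 taken as the concentration that inhibits cell proliferation by 50%.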

PaCa = assay: Cytotoxicity against human MIA PaCa cells upto 200 uM by MTT assay; type: functional, cell-based
Summary of the method: (§1)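 MiaPaCa, Capan-2 and PC-3 cells tested by MTT assay at concentrations up to 200 µM.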

Capan-2 = assay: Cytotoxicity against human Capan2 cells upto 200 uM by MTT assay; type: functional, cell-based; summary of the method: as §1
PC-3 = assay: Cytotoxicity against human PC3 cells upto 200 uM by MTT assay; type: functional, cell-based; summary of the method: as §1
Hepatitis C virus [3] = assay: Antiviral activity against Hepatitis C virus infected human Huh-9-13 cells assessed as reduction of HCV RNA level after 4 days by RT-PCR; type: functional, organism-based, Hepacivirus hominis; conditions: 96 h
Summary of the method: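 Huh-9-13 replicon cells seeded 5000/well in complete DMEM with 1,000 µg/mL G418, 24 h at 37 °C. Threefold serial compound dilutions added in DMEM without G418, 4 days at 37 °C. Monolayers PBS-washed, lysed in RLT buffer, replicon RNA measured by quantitative real-time PCR. EC50 = 50% reduction in HCV RNA versus untreated control.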

Huh-5-2 = assay: Cytotoxicity against human Huh-5-2 cells at 50 ug/ml; type: cell-based

NC(=O)c1nc(C#CC2(O)CCCCC2)n(COCCO)n1
EC50 (Hepatitis C virus [1]): > 50 µg/mL | CC50 [2]: > 50 µg/mL

NC(=O)c1nc(C#Cc2ccc(F)cc2)n(COCCO)n1
EC50 (Hepatitis C virus [1]): 22 µg/mL (≈ 72.3 µM) | CC50 [2]: > 50 µg/mL | Activity (PaCa): Not toxic | Activity (Capan-2): Not toxic | Activity (PC-3): Not toxic

COc1ccc(C#Cc2nc(C(N)=O)nn2COCCO)cc1
EC50 (Hepatitis C virus [1]): > 50 µg/mL | CC50 [2]: > 50 µg/mL

CCCCCc1ccc(C#Cc2nc(C(N)=O)nn2COCCO)cc1
EC50 (Hepatitis C virus [1]): 22 µg/mL (≈ 61.7 µM) | CC50 [2]: 25 µg/mL (≈ 70.1 µM)

NC(=O)c1nc(C#Cc2ccccc2)n(COCCO)n1
EC50 (Hepatitis C virus [1]): 18 µg/mL (≈ 62.9 µM) | CC50 [2]: > 50 µg/mL | EC50 (Hepatitis C virus [3]): > 50 µg/mL | Activity (PaCa): Not toxic | Activity (Capan-2): Not toxic | Activity (PC-3): Not toxic

Cc1ccc(C#Cc2nc(C(N)=O)nn2COCCO)cc1
EC50 (Hepatitis C virus [1]): 16 µg/mL (≈ 53.3 µM) | CC50 [2]: > 50 µg/mL | Activity (Huh-5-2): < 80%

NC(=O)c1nc(C#Cc2ccc(C(F)(F)F)cc2)n(COCCO)n1
EC50 (Hepatitis C virus [1]): 5 µg/mL (≈ 14.1 µM) | CC50 [2]: 20 µg/mL (≈ 56.5 µM)

NC(=O)c1nc(C#CCCCCl)n(COCCO)n1
EC50 (Hepatitis C virus [1]): > 50 µg/mL | CC50 [2]: > 50 µg/mL

NC(=O)c1nc(C#Cc2ccccc2F)n(COCCO)n1
EC50 (Hepatitis C virus [1]): 20 µg/mL (≈ 65.7 µM) | CC50 [2]: > 50 µg/mL | Activity (Huh-5-2): < 80%

NC(=O)c1ncn([C@@H]2O[C@H](CO)[C@@H](O)[C@H]2O)n1 [RIBAVIRIN]
EC50 (Hepatitis C virus [1]): 7 µg/mL (≈ 28.7 µM) | CC50 [2]: 21 µg/mL (≈ 86 µM)

NC(=O)c1nc(C#CC2=CCCCC2)n(COCCO)n1
EC50 (Hepatitis C virus [1]): > 50 µg/mL | CC50 [2]: > 50 µg/mL

NC(=O)c1nc(C#CC2(O)CCCC2)n(COCCO)n1
EC50 (Hepatitis C virus [1]): > 50 µg/mL | CC50 [2]: > 50 µg/mL

NC(=O)c1nc(C#Cc2cccc(F)c2)n(COCCO)n1
EC50 (Hepatitis C virus [1]): 10 µg/mL (≈ 32.9 µM) | CC50 [2]: 29 µg/mL (≈ 95.3 µM)
